In ChEMBL document CHEMBL1134229 (Bioorg Med Chem Lett, 2001) one finds Ki and EC50 data, which are given here for 10 compounds.

In experiment [1] the target is T1, Somatostatin receptor type 4 (Homo sapiens, UniProt P31391). Put plainly: Inhibitory constant on human somatostatin receptor 4. In outline: (§1)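 Competition binding against [¹²⁵I-Tyr¹¹]SRIF-14 on membranes from CHO-K1 cells stably expressing each human SRIF receptor subtype. Method adapted from Shimon et al. Ki is reported.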
For experiment [2], the target named is T2, Somatostatin receptor type 5 (Homo sapiens, UniProt P35346). Put plainly: Inhibitory constant on human somatostatin receptor 5. The gist of the method: as §1
The target in experiment [3] is T3, Somatostatin receptor type 2 (Homo sapiens, UniProt P30874). Put plainly: (§2) Inhibitory constant on human Somatostatin receptor type 2. The format is single protein. In outline: as §1
Experiment [4] addresses T4, Somatostatin receptor type 3 (Homo sapiens, UniProt P32745). Put plainly: Inhibitory constant on human somatostatin receptor type 3. The gist of the method: as §1
The target of experiment [5] is Somatostatin receptor type 1 (Homo sapiens, UniProt P30872). Put plainly: Inhibitory constant on human Somatostatin receptor type 1. The gist of the method: as §1
Experiment [6] has as its target T1, Somatostatin receptor type 4. Put plainly: Inhibitory constant on human Somatostatin receptor type 4. The gist of the method:
as §1

The target of experiment [7] is T4, Somatostatin receptor type 3. Put plainly: Inhibitory constant on human Somatostatin receptor type 3. In outline: as §1
Experiment [8] addresses T2, Somatostatin receptor type 5. Put plainly: Inhibitory constant on human Somatostatin receptor type 5. The gist of the method:
as §1

The target of experiment [9] is T3, Somatostatin receptor type 2. Described as §2. The gist of the method:
as §1

Experiment [10] deals with T2, Somatostatin receptor type 5. Put plainly: Agonist activity on human somatostatin receptor 5. The format is functional. In outline: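 Confluent CHO-K1 cells expressing human sst₅ were washed in RPMI 1640 with 0.2% BSA at 37 °C, then preincubated 5 min with isobutylmethylxanthine. Cells were then incubated 20 min at 37 °C with forskolin plus increasing agonist concentrations.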

T2 sequence (P35346 whole entry): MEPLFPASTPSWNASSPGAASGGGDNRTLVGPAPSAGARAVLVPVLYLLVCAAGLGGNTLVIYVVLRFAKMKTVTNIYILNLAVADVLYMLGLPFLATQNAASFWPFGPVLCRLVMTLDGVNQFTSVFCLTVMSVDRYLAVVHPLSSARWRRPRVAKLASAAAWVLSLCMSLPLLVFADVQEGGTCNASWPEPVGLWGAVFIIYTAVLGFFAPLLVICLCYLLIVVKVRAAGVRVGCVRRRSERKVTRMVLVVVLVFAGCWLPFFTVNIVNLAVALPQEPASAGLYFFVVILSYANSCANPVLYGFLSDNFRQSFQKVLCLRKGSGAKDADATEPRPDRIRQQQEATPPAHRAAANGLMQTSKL
T1 sequence (P31391 whole entry): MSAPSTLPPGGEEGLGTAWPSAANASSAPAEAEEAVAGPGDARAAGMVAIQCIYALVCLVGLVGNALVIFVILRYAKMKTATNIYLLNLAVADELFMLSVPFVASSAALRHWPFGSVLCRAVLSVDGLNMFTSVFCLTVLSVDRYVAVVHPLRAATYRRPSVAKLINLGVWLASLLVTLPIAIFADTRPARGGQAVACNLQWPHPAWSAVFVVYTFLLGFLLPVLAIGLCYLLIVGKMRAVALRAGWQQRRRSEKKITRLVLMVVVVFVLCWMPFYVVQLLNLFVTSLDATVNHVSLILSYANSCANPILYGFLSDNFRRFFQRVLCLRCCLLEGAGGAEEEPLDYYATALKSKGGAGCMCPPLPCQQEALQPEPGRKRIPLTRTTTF
T3 sequence (P30874 whole entry): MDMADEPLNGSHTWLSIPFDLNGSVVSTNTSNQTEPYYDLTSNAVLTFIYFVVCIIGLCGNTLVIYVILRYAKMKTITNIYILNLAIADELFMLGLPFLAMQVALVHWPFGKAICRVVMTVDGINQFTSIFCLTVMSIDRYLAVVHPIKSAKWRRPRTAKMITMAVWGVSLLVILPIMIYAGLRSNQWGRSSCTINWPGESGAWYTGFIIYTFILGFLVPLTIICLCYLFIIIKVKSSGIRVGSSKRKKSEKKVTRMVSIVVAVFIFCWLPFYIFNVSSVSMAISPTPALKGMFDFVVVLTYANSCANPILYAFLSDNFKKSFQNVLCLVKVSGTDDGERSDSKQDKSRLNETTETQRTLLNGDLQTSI
T4 sequence (P32745 whole entry): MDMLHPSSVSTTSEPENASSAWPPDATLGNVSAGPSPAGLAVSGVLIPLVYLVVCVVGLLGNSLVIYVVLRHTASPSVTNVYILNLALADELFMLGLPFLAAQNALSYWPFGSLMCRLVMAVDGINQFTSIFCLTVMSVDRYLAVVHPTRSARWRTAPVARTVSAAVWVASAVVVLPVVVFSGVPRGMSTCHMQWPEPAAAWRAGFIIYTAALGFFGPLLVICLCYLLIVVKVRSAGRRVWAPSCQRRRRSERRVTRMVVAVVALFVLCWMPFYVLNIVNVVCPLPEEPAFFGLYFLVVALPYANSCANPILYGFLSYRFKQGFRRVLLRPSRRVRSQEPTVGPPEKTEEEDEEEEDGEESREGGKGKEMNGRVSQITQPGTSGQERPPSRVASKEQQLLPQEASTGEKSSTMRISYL
Somatostatin receptor type 1, sequence (P30872 whole entry): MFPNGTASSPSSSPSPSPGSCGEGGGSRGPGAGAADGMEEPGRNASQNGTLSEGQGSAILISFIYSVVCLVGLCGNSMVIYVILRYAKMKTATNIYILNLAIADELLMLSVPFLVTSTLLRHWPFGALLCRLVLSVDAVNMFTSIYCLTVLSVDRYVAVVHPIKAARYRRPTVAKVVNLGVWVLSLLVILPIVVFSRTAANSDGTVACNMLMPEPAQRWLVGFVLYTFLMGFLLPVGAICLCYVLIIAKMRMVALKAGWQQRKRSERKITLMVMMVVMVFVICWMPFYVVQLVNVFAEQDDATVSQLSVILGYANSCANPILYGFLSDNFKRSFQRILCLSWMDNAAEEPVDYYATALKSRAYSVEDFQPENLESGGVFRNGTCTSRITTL

In the case of `CC(C)(C(=O)NCCc1c[nH]c2ccccc12)c1cn2cc(-c3csc4ccccc34)nc(CCCN)c2n1`, the Ki (usually a dissociation constant, usually derived from enzyme kinetics or from competition with a known ligand) in [1] is more than 10 µM; in [2] it was 2.3 µM; in [3], 3.2 µM; in experiment [4] it was 10 µM; in experiment [5] it was 4 µM.

As to `c1ccc(Cc2nc(-c3ccccc3)cn3cc(-c4ccccc4)nc23)cc1`, the Ki in experiment [6], in experiment [7], in experiment [8], in experiment [9] and in experiment [5] was more than 5 µM in each case.

For the compound `CC(C)(C(=O)NCCN)c1cn2c(n1)C(Cc1c[nH]c3ccccc13)N=C(Cc1ccccc1)C2` (stereo unspecified), the Ki in experiment [6] is more than 10 µM; in experiment [7] it was more than 10 µM; in [8] it was more than 1 µM; in experiment [9], more than 10 µM; in experiment [5], more than 10 µM.

On to `NCCCc1nc(-c2cccc([N+](=O)[O-])c2)cn2cc(-c3ccccc3)nc12`, for which the Ki in experiment [1] is more than 10 µM; in experiment [2], 0.43 µM; in [3], 7.9 µM; in [4], 2.5 µM; in experiment [5], 3.4 µM.

For `CC(C)(C(=O)NC1CCCCC1)c1cn2cc(-c3csc4ccccc34)nc(CCCN)c2n1`, the Ki was more than 10 µM in experiment [1]; 0.36 µM in [2]; 9.5 µM in experiment [3]; 3.7 µM in experiment [4]; 9.7 µM in experiment [5]. Moreover, in [10], the EC50 (commonly the concentration that produces a half-maximal response) is 1.6 µM.

As to `NCCCc1nc(-c2ccccc2)cn2cc(-c3ccccc3)nc12`, the Ki in experiment [1], in experiment [2], in experiment [3], in experiment [4] and in experiment [5] was more than 5 µM throughout.

For `NCCCc1nc(-c2csc3ccccc23)cn2cc(-c3ccccc3)nc12`, the Ki in experiment [1] came to 7.2 µM; in experiment [2], 0.6 µM; in [3] it was 2.1 µM; in experiment [4], 1.7 µM; in experiment [5], 2.9 µM.

On to `CC(C)(C(=O)NCCc1c[nH]c2ccccc12)c1cn2cc(Cc3ccccc3)nc(CCCN)c2n1`, for which the Ki in experiment [1] amounted to 7.2 µM; in [2], 1.2 µM; in experiment [3], 8.6 µM; in experiment [4], 1.2 µM; in [5], 4.6 µM.

As for `NCCCc1nc(-c2c[nH]c3ccccc23)cn2cc(-c3ccccc3)nc12`, the Ki was more than 10 µM in experiment [1]; 0.79 µM in [2]; 6 µM in experiment [3]; 3.1 µM in experiment [4]; 3.3 µM in experiment [5].

For `CCCCNC(=O)C(C)(C)c1cn2cc(-c3csc4ccccc34)nc(CCCN)c2n1`, the Ki was more than 10 µM in [1]; 0.54 µM in experiment [2]; more than 10 µM in experiment [3]; 8.9 µM in experiment [4]; more than 10 µM in experiment [5].
